Hits are enriched below; roughly 2.3% of the tested compounds scored in any of these assays.
TPT1 inhibitor: C. albicans TPT1 enzyme inhibition; recombinant caTPT1, FP RNA substrate dephosphorylation; inhibition, % at 5 µM; hit rate 0.81% among 300,000; AID 1962;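 active means inhibition above the mean of all tested compounds plus 3 SD, set per screening campaign, cut at about 24% in these data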;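 further: plate controls were DMSO alone for no effect and ferristatin control at 100 nM for full effect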
Rpn11 block: blocks the human proteasome subunit Rpn11; O00487; human 26S proteasome, Ub4-pepOG fluorescence polarization; 20S core pre-blocked with epoxomicin; calls only at 20 µM; hit rate 0.59% among 360,000;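 active means inhibition at 20 µM, scaled to each plate's controls, above about 33%, limit read from the data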
HNF4A DNA FP: change in binding of human HNF4 alpha to DNA; P41235; HNF4a-FITC DNA binding, fluorescence polarization, 1 h; activity change, % at 10 µM; hit rate 0.3% among 360,000; in the data active means activity change above about 30%, passing the limit was not always enough
CSN inh: CSN deneddylation inhibition. Q92905. Purified CSN, SCF-Nedd8-OG deneddylation, fluorescence polarization. inhibition, % at 12.5 µM. hit rate 0.38% among 360,000;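 active means pattern-corrected inhibition above about 35%, with an unprinted fluorescence ratio check between 0.5 and 1.5, limit read from the data, passing the limit was not always enough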;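 further: 0% = enzyme with substrate and 100% = substrate without enzyme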
Target sequence (Q92905 whole entry, looked up, one chain of several): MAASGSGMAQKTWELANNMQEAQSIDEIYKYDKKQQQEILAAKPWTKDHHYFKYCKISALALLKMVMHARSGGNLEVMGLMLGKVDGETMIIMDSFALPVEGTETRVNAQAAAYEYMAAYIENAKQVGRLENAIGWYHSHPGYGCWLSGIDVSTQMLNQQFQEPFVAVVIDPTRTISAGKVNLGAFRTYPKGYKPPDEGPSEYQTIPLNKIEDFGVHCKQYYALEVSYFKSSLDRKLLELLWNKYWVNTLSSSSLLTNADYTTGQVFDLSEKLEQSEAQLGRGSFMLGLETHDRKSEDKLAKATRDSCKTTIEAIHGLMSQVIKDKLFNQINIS
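Assay system: purified human Csn5 enzyme expressed in HEK293T cells; Input: 0.24 nM Csn5 enzyme, final concentration; Reagent: 10 nM SCFSkp2-Nedd8OG; Compound dosing: 12.5 µM single point; Times: reaction 90 min, room temperature; Technique: fluorescence polarization readout.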
CRFBP-R2 agonist: agonists of human CRF-binding protein/CRF-R2 receptor complex | HEK293 CRF-R2/CRF-BP, calcium dye fluorescence (FLIPR); percent of saturating CRF peptide response | activation, % at 13.2 µM | hit rate 0.46% among 350,000 | AID 588473;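 active means activation of at least 50%, plus an integration ratio under a set limit after plate pattern correction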;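 further: plate controls were neutral control wells without compound for no effect and CRF at EC100 for full effect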
CRFR2-BP antag: CRF-BP/CRF-R2 complex antagonism; HEK293 CRF-R2/CRF-BP, CRF-induced calcium fluorescence; inhibition, % at 11.8 µM; hit rate 0.59% among 350,000; AID 588475;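 active means inhibition of the ligand-induced calcium signal above about 50% at the single tested concentration, limit read from the data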
caTPT1 confirm: confirmation of Candida albicans TPT1 inhibitors | shares compounds with TPT1 inhibitor | recombinant caTPT1, fluorescence polarization, RNase T1 coupled | inhibition, % at 5 µM | hit rate 74% among 2,400 | AID 2149;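 active means inhibition above the primary screen limit, the mean inhibition of all tested compounds plus 3 SD, cut at about 25% in these data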
RNase T1 inh: counter-screen for TPT1 inhibitors: inhibitors of Aspergillus oryzae RNase T1; inhibition, % at 5 µM; hit rate 83% among 2,400; RNase T1 cleavage, fluorescence polarization, 1536-well; shares compounds with TPT1 inhibitor;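 active means inhibition above the solvent-only control well mean plus 3 SD, limit set per screening run, cut at about 23% in these data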;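 further: plate controls were DMSO wells with enzyme for no effect and wells without RNase T1 for full effect; inhibitors block cleavage so intact labeled substrate keeps polarization high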
Target sequence (P00651 whole entry, looked up): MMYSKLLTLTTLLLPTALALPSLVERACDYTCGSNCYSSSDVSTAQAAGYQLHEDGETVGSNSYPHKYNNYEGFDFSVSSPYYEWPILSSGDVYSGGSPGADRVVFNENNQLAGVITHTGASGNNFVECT
Rpn11 confirm: confirmation of human proteasome Rpn11 inhibitors | shares compounds with Rpn11 block | purified human 26S proteasome, Ub4-pepOG fluorescence polarization; proteasome pretreated with epoxomicin | inhibition, % at 20 µM | hit rate 29% among 1,900
MMP-2 counter-1: blocks human MMP-2, flagging nonselective RPN11 hits; shares compounds with Rpn11 block; recombinant MMP-2, FRET peptide cleavage fluorescence; inhibition, % at 20 µM; hit rate 4% among 1,900; AID 602330;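 further: human MMP-2 activated beforehand with APMA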
Thrombin inh: thrombin (bovine) inhibition counter-screen; shares compounds with Rpn11 block; bovine thrombin cleavage of Ub4-pepOG, fluorescence polarization; inhibition, % at 20 µM; hit rate 13% among 1,900;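 active means mean inhibition at least 40% at 20 µM, or signal 3 deviations below plate average, so some actives read negative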;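 further: plate controls were thrombin with DMSO for no effect and buffer wells lacking thrombin for full effect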
CSN deneddyl val: Csn5 (human) deneddylation inhibition, single-concentration validation. shares compounds with CSN inh. Csn5 deneddylation of SCF-Nedd8OG, fluorescence polarization, 90 min. inhibition, % at 16.6 µM. hit rate 62% among 540. AID 720654; in the data active means inhibition above about 50%;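 further: 0% = DMSO with enzyme and 100% = no enzyme wells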
MMP-2 counter-2: counter-screen for CSN deneddylation inhibitors: human MMP-2 inhibition | shares compounds with CSN inh | recombinant MMP-2, FRET substrate fluorescence, 60 min | inhibition, % at 16.6 µM | hit rate 33% among 540 | AID 720655;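 active means corrected plate-normalized z-score of 5 or more, or -5 or less, or inhibition of 15% or more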;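 further: plate controls were DMSO wells with enzyme for no effect and buffer wells lacking MMP-2 for full effect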
Thrombin cntr: thrombin (bovine) inhibition, counter-screen for CSN hits; bovine thrombin cleavage of Ub4-pepOG, fluorescence polarization; AID 720656; inhibition, % at 16.6 µM; shares compounds with CSN inh; hit rate 49% among 540;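 active means inhibition at or above a set limit, with a fluorescence interference ratio between 0.5 and a set maximum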
Numbers without * were called inactive; i = inactive; / = not tested or not shown; + = active, no number. Unless noted, no stated cut-off is given here; in the data, active means inhibition above about 40%; inactive means the rest.

SMILES	TPT1 inhibitor	Rpn11 block	HNF4A DNA FP	CSN inh	CRFBP-R2 agonist	CRFR2-BP antag	caTPT1 confirm	RNase T1 inh	CSN deneddyl val	MMP-2 counter-2	Thrombin cntr	others
COc1ccc(C(=O)N2CCN(c3nc(C4CC4)nc4sc(C)c(C)c34)CC2)cc1	-1	i	1	2	0	-1	/	/	/	/	/
COc1ccc(/C=N/N2C(=O)CSC2=S)cc1Br	38*	/	61*	58*	10	-12	62*	70*	51*	5	54*
COc1ccc(C(C)(C)C)cc1NC(=O)C1CCCO1 (stereo unspecified)	-1	i	3	-4	0	-6	/	/	/	/	/
Cc1cc(C)cc(NC(=O)NCc2c(-c3ccccc3)noc2C)c1	-1	i	-2	4	-1	24	/	/	/	/	/
CCOc1cc(/C=N/NC(=O)c2ccncc2)ccc1OC(=O)c1ccc([N+](=O)[O-])cc1	6	i	-1	-5	-3	13	/	/	/	/	/
CN(C(=O)CCN1C(=O)C2C3C=CC(C3)C2C1=O)c1ccccc1 (stereo unspecified)	-3	i	-1	-3	0	6	/	/	/	/	/
CC1(O)C(=O)C=C2C=C(c3ccsc3)OC=C2C1=O (stereo unspecified)	-3	/	/	/	/	/	/	/	/	/	/
COc1ccc(-c2nc3oc4cc(OC)ccc4c(=O)c3c(=O)n2Cc2ccco2)cc1	-1	i	-2	3	1	-22	/	/	/	/	/
Cc1nc(-n2[nH]c3c(c2=O)CCCC3)[nH]c(=O)c1Cc1ccccc1	122*	/	44*	52*	58*	-54	65*	77*	80*	-4	49*
O=[N+]([O-])c1ccc(/C=C/C2=NN(c3ccccc3)C(c3ccco3)C2)cc1 (stereo unspecified)	70*	/	83*	64*	182*	-174	64*	66*	107*	-18	40
COc1cc(/C=C2/CC/C(=C/c3ccc(O)c(OC)c3)C2=O)ccc1O	113*	/	48*	47*	167*	-132	117*	119*	62*	-17	72*
O=S(=O)(Nc1cc2nc3ccccc3nc2n1Cc1ccccc1)c1ccc(Cl)cc1	44*	i	-6	70*	13	-33	39*	51*	77*	-7	3
COc1cc(/C=C(\C#N)C(=O)c2ccc(O)c(O)c2)cc(I)c1O	129*	/	110	+	188*	-215	180*	161*	19	-106*	57
CCCCCCOc1ccc(/C(C)=N/NC2=NCCN2)cc1	3	i	6	-5	0	-9	/	/	/	/	/
O=C1/C(=C/c2cccnc2)Sc2ccccc21	1	i	1	2	3	-8	/	/	/	/	/
CCN(C)C1CN(Cc2cn(Cc3ccc(OC)cc3)nn2)S(=O)(=O)C1 (stereo unspecified)	/	/	0	6	/	/	/	/	/	/	/

From PubChem
